Data: ChEMBL document CHEMBL1140709, “Design, synthesis, and biological evaluation of (E)-styrylbenzylsulfones as novel anticancer agents” (J Med Chem, 2008)
pIC50: −log10 of the molar value.

Experiments:
Assay type in all cases: functional, cell-based
[1] = test system: BT-20; assay: Antitumor activity against human BT20 cells by trypan blue exclusion assay
How it was run: (§1)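 Tumour cells were grown in DMEM or RPMI with 10% fetal bovine serum and 1 unit/mL penicillin-streptomycin. They were seeded in six-well dishes at 1.0 × 10⁵ cells/mL/well, and compound was added 24 h later over a range of concentrations. After 96 h of exposure, viable cells in duplicate wells were counted by trypan blue exclusion.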

[2] = test system: DU-145; assay: Antitumor activity against AR-negative human DU145 cells by trypan blue exclusion assay; how it was run: as §1
[3] = Antitumor activity against human H157 cells by trypan blue exclusion assay; conditions: NCI-H157; how it was run: as §1
[4] = test system: DLD-1; assay: Antitumor activity against human DLD1 cells by trypan blue exclusion assay; how it was run: as §1

Row | Structure (SMILES) | pIC50 [1] | pIC50 [2] | pIC50 [3] | pIC50 [4]
1 | COc1ccc(CS(=O)(=O)/C=C/c2c(OC)cccc2OC)cc1 | 6.40 | 6.60 | 6.15 | 6.15
2 | COc1ccc(CS(=O)(=O)/C=C/c2ccc(F)cc2Cl)cc1 | 5.60 | 5.70 | 5.60 | 5.40
3 | COc1ccc(CS(=O)(=O)/C=C/c2ccc(F)cc2OC)cc1 | 4.82 | 5.00 | 4.70 | 4.82
4 | COc1ccc(CS(=O)(=O)/C=C/c2ccc(N)cc2)cc1 | < 4.70 | < 4.70 | < 4.70 | < 4.70
5 | COc1ccc(CS(=O)(=O)/C=C/c2c(OC)cc(O)cc2OC)cc1O | 6.60 | 6.30 | 6.30 | 6.30
6 | COc1ccc(/C=C/S(=O)(=O)Cc2ccc(OC)cc2)cc1 | < 4.70 | < 4.70 | < 4.70 | < 4.70
7 | COc1cc(OC)c(/C=C/S(=O)(=O)Cc2ccc(OC(F)(F)F)cc2)c(OC)c1 | 5.52 | 5.40 | 5.22 | 5.40
8 | COc1ccc(CS(=O)(=O)/C=C/c2cc(OC)cc(OC)c2)cc1 | < 4.70 | < 4.70 | < 4.70 | < 4.70
9 | COc1cc(OC)c(/C=C/S(=O)(=O)Cc2cc(OC)c(OC)c(OC)c2)c(OC)c1 | < 4.70 | < 4.70 | < 4.70 | < 4.70
10 | COc1cc(OC)c(/C=C/S(=O)(=O)Cc2ccc(C(=O)O)cc2)c(OC)c1 | 4.82 | 5.00 | 4.76 | 4.82
11 | COc1ccc(CS(=O)(=O)/C=C/c2ccc(OC)cc2OC)cc1 | < 4.70 | < 4.70 | < 4.70 | < 4.70
12 | COc1ccc(CS(=O)(=O)/C=C/c2cc(C)cc(C)c2)cc1 | < 4.70 | < 4.70 | < 4.70 | < 4.70
13 | COc1ccc(CS(=O)(=O)/C=C/c2ccc(C)cc2C)cc1 | 4.82 | 4.92 | 4.82 | 4.82
14 | COc1ccc(CS(=O)(=O)/C=C/c2c(OC)cc(F)cc2OC)cc1 | 6.12 | 6.30 | 6.30 | 6.12
15 | COc1ccc(CS(=O)(=O)/C=C/c2c(C)cc(C)cc2C)cc1 | < 4.70 | < 4.70 | < 4.70 | < 4.70
16 | COc1ccc(CS(=O)(=O)/C=C/c2cc(OC)ccc2OC)cc1 | < 4.70 | < 4.70 | < 4.70 | < 4.70
17 | COc1ccc(CS(=O)(=O)/C=C/c2cc(OC)c(OC)c(OC)c2)cc1 | < 4.70 | < 4.70 | < 4.70 | < 4.70
